B1: tRNA (parent)
chain: GUUCCGUUGGCGUAAUGGUAACGCGUCUCCCUCCUAAGGAGAAGACUGCGGGUUCGAGUCCCGUACGGAACG

Fewer inactive variants are shown than the library holds.

In this data set the parent is B1. The data set is described as follows: yeast fitness relative to wild type (ratio to wild type); higher = fitter; tRNA-Arg(CCU), competitive growth, 37 C, YPD. In short, it runs like this: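 Variants of the tRNA-Arg(CCU) gene, chemically synthesised with a 3% per-site mutation rate at 69 sites, were placed at the native genomic locus in Saccharomyces cerevisiae. The pooled strains were competed in YPD at 37°C for 24 hours in six parallel replicates. Gene amplicons from the start population and from each end population were read by 100-nucleotide paired-end sequencing. Darwinian fitness relative to wild type came from changes in genotype frequencies; genotypes needed ≥ 100 starting reads, and estimates < 0.5 were set to 0.5.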
As to G9A C29U A65U, the yeast fitness is at most 0.5.

Consider U8C G9A G12A C60U, for which the yeast fitness was at most 0.5.

In the case of U8G C49G U53C C60A A69U, the yeast fitness is at most 0.5.

On to U8A G25A C29G A37C, for which the yeast fitness was 0.646.

For the variant U8C A21U, the yeast fitness came out at 0.802.

On to U8G A15C U28A, for which the yeast fitness was at most 0.5.

As for U8C G63C, the yeast fitness amounted to 0.778.

As to U8A C49U A69U, the yeast fitness came to 0.537.

Consider U8G A42U A43C, for which the yeast fitness turned out to be 0.51.

Turning to U8C G12C C62U, the yeast fitness is 0.587.

Take G9A C29U U32A A43U: the yeast fitness was 0.604.

For U8C U16C A20C C24G C55A, the yeast fitness was determined as 0.729.

On to U8G A21U G68C, for which the yeast fitness is at most 0.5.

Regarding U8A U26C G38A, the yeast fitness is at most 0.5.

For U8G C24G U47C C61G, the yeast fitness is at most 0.5.

Consider U8A C30U G63A, for which the yeast fitness was at most 0.5.

As for G9A C30G C31G A43G A65G, the yeast fitness was at most 0.5.

As for U8C C24A U35G G52A U64A, the yeast fitness was at most 0.5.

In the case of U8C A14U, the yeast fitness is 0.805.

Consider U8C G9A C22G U32G C49G C55G, for which the yeast fitness is at most 0.5.

In the case of G9A C24G C34G, the yeast fitness was 0.633.

Consider U8A C66A, for which the yeast fitness was 0.568.

For the variant G9A A14C U35C, the yeast fitness is at most 0.5.

For the variant U8C U19C G23C U53C, the yeast fitness was at most 0.5.

With U8C A15G U16A C46U U54C, the yeast fitness was determined as 0.601.

As to U8C G9A G12A, the yeast fitness was 0.529.

Consider G9A C11A A20U C61U, for which the yeast fitness is 0.559.

With U8C G12A A21C, the yeast fitness is at most 0.5.

For the variant G9A C24G C34G A45C A65G, the yeast fitness is at most 0.5.

As to G9A A20G C30U, the yeast fitness was 0.71.

G9A C29U U59G A65C: the yeast fitness was at most 0.5.

Turning to U8C A21G U28C, the yeast fitness came out at 0.637.

In the case of U8C U28G A40U, the yeast fitness worked out at 0.588.

As to U8A G10A G58C A69U, the yeast fitness is at most 0.5.

Turning to G9A C22U C30G C61U, the yeast fitness was at most 0.5.

Regarding U8C A21U U32A C55G, the yeast fitness stood at 0.517.

Take U8A G10A G39A: the yeast fitness stood at 0.626.

For the variant U8A C24A U28C C61U U64A A69G, the yeast fitness is at most 0.5.

Take U8C C34G G48C U59C C60A A65G: the yeast fitness was at most 0.5.

In the case of U8C U32G G50A A69U, the yeast fitness came to 0.557.

For the variant G9A A15U U59A A65C, the yeast fitness stood at 0.654.

On to U8G U13G G23C A40C G63A, for which the yeast fitness was at most 0.5.

Take U8G G48A C49G: the yeast fitness was at most 0.5.

Turning to U8A G9A A36C C61G G67C, the yeast fitness stood at 0.797.

As for G9A C11A C30G C46U, the yeast fitness was at most 0.5.

As for U8A C24G G48C C49U U64A, the yeast fitness is at most 0.5.

For the variant G9A C24G G39C G56C, the yeast fitness was at most 0.5.

On to U8C C24G A57G, for which the yeast fitness is at most 0.5.

As for U8C U35C, the yeast fitness was found to be 0.899.

As to U8G A20U G44C, the yeast fitness was 0.558.

Consider U8A C27A A37U G67U, for which the yeast fitness is 0.612.

Consider U8A C31G A57C C61U, for which the yeast fitness amounted to 0.506.

U8C C11U C29A: the yeast fitness was at most 0.5.

As to U8A U35C A42C G67A, the yeast fitness amounted to 0.568.

Take U8C A42C: the yeast fitness is 0.857.

Turning to U8G U47A, the yeast fitness was found to be 0.602.

Consider U8C A14G G56C, for which the yeast fitness is at most 0.5.

As to G9A C27A, the yeast fitness amounted to 0.955.

With U8C A21U C30G G58C, the yeast fitness was at most 0.5.

Regarding U8C C27U C34G C60A, the yeast fitness was 0.503.

With U8G C30U A45G C60A C66U, the yeast fitness was at most 0.5.

With U8A U19C G48C U59A C61U C66U, the yeast fitness is at most 0.5.

For G9A C27G C31U C46G G51C A70U, the yeast fitness was at most 0.5.

For the variant U8C G12C A70C, the yeast fitness was determined as 0.686.

As for U8G G18A G50C A65U, the yeast fitness turned out to be 0.513.

Consider G9A C30A A65C, for which the yeast fitness was determined as 0.664.

For the variant U8G C49U C55U, the yeast fitness is 0.549.

Turning to U8A G12A C62U, the yeast fitness is at most 0.5.

In the case of G9A C11G U19C A20G G56A C60G, the yeast fitness is at most 0.5.

Regarding U8G U13A C30U G39C, the yeast fitness is at most 0.5.

As to U8A G18C G48C A65G, the yeast fitness was at most 0.5.

Consider G9A C11A G44C, for which the yeast fitness is at most 0.5.

In the case of U8A G12C U47C, the yeast fitness is at most 0.5.

U8C A14C C24G G68A: the yeast fitness is at most 0.5.

Take G9A C11U C49A G67U: the yeast fitness was at most 0.5.

Consider G9A C29A A37G, for which the yeast fitness worked out at 0.513.

U8G G17A C31A C66U: the yeast fitness was at most 0.5.

With U8G G41A C60G, the yeast fitness was at most 0.5.

For the variant G9A A45U A70U, the yeast fitness came out at 1.01.

With U8A G12A A14C C60U G67C, the yeast fitness was at most 0.5.

G9A A45G G50C A69C: the yeast fitness is at most 0.5.

With U8G G10C A40C, the yeast fitness is at most 0.5.

Turning to U8G A20U A36G, the yeast fitness was 0.635.

On to U8G C24U C29G C31A A45G C61U A65C G67A G68A, for which the yeast fitness was at most 0.5.

As for G9A C27U G41C, the yeast fitness was 0.618.

For the variant G9A A21U, the yeast fitness was found to be 0.693.

G9A A21G: the yeast fitness was 1.05.

As to G9A A14G A20C A42C, the yeast fitness was at most 0.5.

Regarding U8C U26A A43U A70U, the yeast fitness is 0.675.

For U8G A14G G25A A36G A42U G68C, the yeast fitness was at most 0.5.

Consider U8C G68A, for which the yeast fitness is 0.741.

Regarding U8A C24A C30U C31U G48C C66U, the yeast fitness is at most 0.5.

As for U8C C24U A42U G52C, the yeast fitness was at most 0.5.

With U8G C34G C55G C62A G68A, the yeast fitness was at most 0.5.

U8C C24A C49U: the yeast fitness is at most 0.5.

Regarding U8C C22A A36C C55G A65G C66G, the yeast fitness was at most 0.5.

For the variant U8C C27G A42G, the yeast fitness was at most 0.5.

As to G9A A40C, the yeast fitness stood at 0.881.

For the variant G9A A40G, the yeast fitness amounted to 0.918.

Consider U8C G50C, for which the yeast fitness was determined as 0.663.

Regarding G9A C11G U13G G23C C34U C55U, the yeast fitness was at most 0.5.

Take U8A U19C C31A U35G A43G U47C G52C G67A: the yeast fitness was determined as 0.575.

For U8C U16A U19A C22U U28C, the yeast fitness is at most 0.5.

Turning to U8C U47C U59A A70G, the yeast fitness is at most 0.5.

On to U8C G18A G23C C31G G38C G41A, for which the yeast fitness was 0.635.

As for U8C U19C, the yeast fitness was found to be 0.978.

In the case of U8G A14G G18A U47A, the yeast fitness was at most 0.5.

With U8G U54G G56C, the yeast fitness was at most 0.5.

With U8C G18C, the yeast fitness was determined as 0.684.

In the case of G9A A14G C29G, the yeast fitness is at most 0.5.

On to G9A A36U C46U, for which the yeast fitness was at most 0.5.

As for U8C A36G G39C C49U U54G, the yeast fitness was at most 0.5.

Regarding U8A G48C, the yeast fitness came out at 0.761.

Regarding U8A G12A A21G, the yeast fitness was at most 0.5.

As for U8C C22G C30G, the yeast fitness was at most 0.5.

As to G9A A14U C46G C55U A69C, the yeast fitness was at most 0.5.

Turning to G9A C22G A45G, the yeast fitness was 0.588.

For U8A C31G, the yeast fitness is 0.679.

For U8C A45C, the yeast fitness was determined as 0.802.

Regarding G9A C24G A37C A70U, the yeast fitness is at most 0.5.

With G9A A15C G58C, the yeast fitness turned out to be 0.581.

As to U8C U13C C24A A37G, the yeast fitness was found to be 0.761.

G9A C11A A20U G23A G51A: the yeast fitness is at most 0.5.

On to U8A G68C, for which the yeast fitness is 0.661.

Turning to U8C C29A C34G A36G A40C U47A U64C, the yeast fitness is at most 0.5.

With U8A C24A A70U, the yeast fitness is at most 0.5.

For U8C U19C C55G A70C, the yeast fitness was at most 0.5.

On to U8C C24G G38C U53G, for which the yeast fitness worked out at 0.635.

As for U8G G18C A37G A40G, the yeast fitness was 0.546.

Regarding U8C G10A G51A G58A, the yeast fitness was at most 0.5.

Take U8A U16A C29G A40G A42G C46G A65U: the yeast fitness was at most 0.5.

As to U8G A14U G39A C55G, the yeast fitness is at most 0.5.

With G9A A21U A36G A40C A69U, the yeast fitness was at most 0.5.

Consider U8C C11U G18A A20U C22G C31G, for which the yeast fitness is at most 0.5.

As for U8G G10C A20G G58A, the yeast fitness is at most 0.5.

In the case of G9A A20C, the yeast fitness is 0.871.

As to U8G G17A C24G, the yeast fitness is at most 0.5.

As for G9A C11G U19C C55A, the yeast fitness is at most 0.5.

On to U8A U26C G52C, for which the yeast fitness was at most 0.5.

Regarding U8A C29A A43G A57U, the yeast fitness was at most 0.5.

As for U8A C31U A69C, the yeast fitness came out at 0.557.

Consider G9A A14U A21C, for which the yeast fitness was 0.577.

As for U8C C49G, the yeast fitness was 1.01.

Regarding U8A C29A, the yeast fitness was at most 0.5.

U8A U32G A37G: the yeast fitness was at most 0.5.

U8A U13A A20C A21U A42U: the yeast fitness was at most 0.5.

For U8G C11U G48A A69U, the yeast fitness is at most 0.5.

On to G9A C27G C34A C46G C55A, for which the yeast fitness was found to be 0.508.

As to G9A A69G, the yeast fitness was 0.953.

As for G9A A69U, the yeast fitness was found to be 1.04.

Regarding U8C C22G C49U A69U, the yeast fitness was found to be 0.573.

Regarding G9A A14U C29G C34A G63A, the yeast fitness was at most 0.5.

As for U8A G38C G48A, the yeast fitness was at most 0.5.

On to U8A C55U G68A, for which the yeast fitness amounted to 0.578.

As to U8G A37U G63C, the yeast fitness is at most 0.5.

Consider G9A C24U U32G, for which the yeast fitness was at most 0.5.

Regarding U8A C29U C34U G58C, the yeast fitness was at most 0.5.

U8C G12A G48C: the yeast fitness is 0.675.

Turning to U8C G12C, the yeast fitness is 0.853.

Take G9A C22A C60A: the yeast fitness is 0.705.

With U8C A36U, the yeast fitness was 0.647.

For the variant U8A C34U, the yeast fitness is 0.508.

Consider U8C C27A G52A C62G A69G, for which the yeast fitness was at most 0.5.

As for G9A C11U C31U, the yeast fitness stood at 0.704.

Take G9A C29A G56C: the yeast fitness was at most 0.5.

For the variant U8C C22A A42U U54C C66G, the yeast fitness is at most 0.5.

Consider U8G C49G U53C C60A, for which the yeast fitness was at most 0.5.

Values taken from the RNAGym collection of RNA variant scans (doi:10.1126/science.aae0568).
